Results on 167 variants are retold here after the RNAGym collection of RNA variant scans (doi:10.1126/science.aae0568).

Fewer inactive variants are shown than the library holds.

First the molecules themselves.
B1: tRNA (parent)
chain: GUUCCGUUGGCGUAAUGGUAACGCGUCUCCCUCCUAAGGAGAAGACUGCGGGUUCGAGUCCCGUACGGAACG

The variants in this data set derive from B1. Nature of the data set: yeast fitness relative to wild type (ratio to wild type); higher = fitter; tRNA-Arg(CCU), competitive growth, 37 C, YPD. Put shortly:
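A pool of Saccharomyces cerevisiae strains, each with a tRNA-Arg(CCU) gene variant at the native genomic locus, was competed in YPD at 37°C for 24 hours across six parallel replicates. The variants had been chemically synthesised at a 3% per-site mutation rate over 69 sites, and gene amplicons before and after competition were read by 100-nucleotide paired-end sequencing. Darwinian fitness relative to wild type rested on changes in genotype frequencies. Genotypes required ≥ 100 starting reads, and estimates < 0.5 were set to 0.5.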
Regarding A21U C22U G25A A57C G68U A69C, the yeast fitness came out at 0.599.

Turning to A14U U16C A42U, the yeast fitness was at most 0.5.

On to U3C U16A C34A U53C C60U, for which the yeast fitness is at most 0.5.

Consider G25C U35A A37U G67A A70G, for which the yeast fitness was at most 0.5.

Turning to U2A U59C, the yeast fitness was 0.995.

With A21U C31U G52A A69G, the yeast fitness stood at 0.706.

On to G41A C49A C66A, for which the yeast fitness was at most 0.5.

In the case of C34A C46G C60A, the yeast fitness is at most 0.5.

Regarding G6A G18C A37C C60A U64A, the yeast fitness is at most 0.5.

In the case of A42C A65U, the yeast fitness worked out at 0.784.

As for C27U G38C A40U A45G G52A A65C, the yeast fitness was at most 0.5.

In the case of C4G U32G A69C, the yeast fitness was at most 0.5.

In the case of U13A C34G C61U, the yeast fitness is at most 0.5.

C11G C46U A65U: the yeast fitness was 0.561.

For the variant C24U C66U, the yeast fitness was 0.794.

With U7A U19A C29A, the yeast fitness is at most 0.5.

In the case of A57G C60U, the yeast fitness came to 0.838.

With U2G G6C C11U C27U G63C, the yeast fitness was at most 0.5.

With G9C C24G A40U C55A, the yeast fitness was at most 0.5.

For the variant G10A A21U C27U C49A U64C, the yeast fitness is at most 0.5.

Take C4U C11U: the yeast fitness came out at 0.969.

Take C5G U35C: the yeast fitness is 0.71.

Consider G6A G52A, for which the yeast fitness was found to be 0.677.

With A21G A37C A65U G68C, the yeast fitness is at most 0.5.

In the case of A40G C61G U64C, the yeast fitness is at most 0.5.

For C4U A15C G51A, the yeast fitness is at most 0.5.

As to A20U C22A U32G, the yeast fitness was at most 0.5.

In the case of C4G C49G U64G A65G A70U, the yeast fitness is at most 0.5.

With A57C C66A, the yeast fitness came out at 0.624.

Consider C34U A57C, for which the yeast fitness turned out to be 0.553.

On to C4U G10A C24U A69U, for which the yeast fitness turned out to be 0.838.

For U7A A21G C30G A36G C46G C66U, the yeast fitness was at most 0.5.

As for C22U C30G A65C C66U, the yeast fitness turned out to be 0.62.

Consider C5G G67C, for which the yeast fitness amounted to 0.99.

Turning to U13C C33A A36C G63C C66G, the yeast fitness is at most 0.5.

As for A15U U28C G44A A57G, the yeast fitness was at most 0.5.

As to C22G A42G, the yeast fitness is 0.716.

C27G C61G: the yeast fitness amounted to 0.554.

In the case of U7C U28C, the yeast fitness was found to be 0.879.

With U13C U16A G17C C34U, the yeast fitness was at most 0.5.

As to C33G A42C, the yeast fitness worked out at 0.675.

Regarding C33A C49U C55G, the yeast fitness is at most 0.5.

C5A U19A C30G: the yeast fitness stood at 0.594.

Regarding U19A C24G C27G C31G C34G A37C A57G C61G, the yeast fitness is 0.576.

As for C22G C60A C62U, the yeast fitness was determined as 0.589.

As to G9A C55G A65C, the yeast fitness was at most 0.5.

As to U2C G58A, the yeast fitness was 0.893.

For U2G U7C, the yeast fitness is 0.772.

For the variant U16A G25A U28A, the yeast fitness is at most 0.5.

With U2C G50A G51A, the yeast fitness was 0.511.

For A40U U47C C66A, the yeast fitness is 0.611.

Turning to U13G U28A C30A A69U, the yeast fitness worked out at 0.554.

Consider A43G G51C A69U, for which the yeast fitness was at most 0.5.

On to G6A C31U, for which the yeast fitness amounted to 0.933.

On to U7C U19C C34U G52A U59A, for which the yeast fitness turned out to be 0.678.

For the variant U3C G44C A70C, the yeast fitness worked out at 0.602.

Consider C4G C24U U47C, for which the yeast fitness was determined as 0.673.

Regarding U32G G58C A65U, the yeast fitness is at most 0.5.

For G56A A57U C62G, the yeast fitness is at most 0.5.

On to C33A G39A G52C C55G, for which the yeast fitness was at most 0.5.

G12C G52A: the yeast fitness stood at 0.745.

C4A U8C A15C C31U G48C A65C: the yeast fitness stood at 0.608.

On to C29U G38C A69U, for which the yeast fitness was 0.581.

Consider C4A C11G U13G G25A, for which the yeast fitness was at most 0.5.

For the variant A14C C27G C46G A65G, the yeast fitness is 0.576.

For the variant C22A A37U C66U, the yeast fitness was at most 0.5.

As to U3C A14C A45C C60G, the yeast fitness is 0.591.

For C31A A42C, the yeast fitness turned out to be 0.963.

Take G9A G12C C31A C33G A45G C66U G68C: the yeast fitness is at most 0.5.

G58C U64A A69G: the yeast fitness stood at 0.61.

For C24U C46U A65U, the yeast fitness stood at 0.714.

Consider U19C G41A, for which the yeast fitness was found to be 0.899.

As for C11G A57C C60U, the yeast fitness is at most 0.5.

In the case of A42C A45C G48A G58A C61U A70G, the yeast fitness was at most 0.5.

C33A C49U C62G: the yeast fitness came out at 0.735.

For the variant C11G A15G C22A A37U A65C C66G, the yeast fitness is at most 0.5.

In the case of U2A G6A C33G C34G C61A, the yeast fitness is at most 0.5.

Regarding G18C U28G C61U A65C, the yeast fitness was at most 0.5.

Turning to C4U C55U C61U, the yeast fitness came out at 0.673.

In the case of C4G G9A G39A A65U A69U, the yeast fitness is at most 0.5.

For the variant U3C C31U A43G A69U, the yeast fitness worked out at 0.733.

In the case of A15U C22G C31G U32G, the yeast fitness was found to be 0.626.

On to C34U G39C C49G, for which the yeast fitness is at most 0.5.

Consider U2A U13A C24A C30A, for which the yeast fitness was at most 0.5.

Consider G12C C33G A37G A40C C49G G67C, for which the yeast fitness came out at 0.539.

As for C4G C24G C33G G63A, the yeast fitness was found to be 0.554.

On to U2C C4G C22U C30A, for which the yeast fitness is at most 0.5.

Consider U7C A37U G39C A43U C55G, for which the yeast fitness was at most 0.5.

Regarding U26A A43G G51C A69U, the yeast fitness came out at 0.566.

As for A36U G50A U59G, the yeast fitness is at most 0.5.

As for C4G A20U A43C G50A, the yeast fitness is at most 0.5.

U2C U35C A69C: the yeast fitness was at most 0.5.

With G51A C55U G58A, the yeast fitness was found to be 0.606.

Consider A37C G41A, for which the yeast fitness amounted to 1.01.

As for U19G C22G A36C A57G C60A C66G, the yeast fitness is at most 0.5.

With G12C C27A, the yeast fitness was 0.814.

Turning to U7C C31U C46U, the yeast fitness amounted to 0.532.

In the case of C5U A15G A20U, the yeast fitness was determined as 0.662.

Take C24A C31A A43U C55U: the yeast fitness was determined as 0.674.

With C46A G68C, the yeast fitness is 0.78.

Take U2A G6A C11G U28G C34G G44C C61G: the yeast fitness was at most 0.5.

With C24U G41C C49A, the yeast fitness was 0.778.

In the case of C11G A15G A45C C46A A65C, the yeast fitness is at most 0.5.

With A37U G51A C55U, the yeast fitness is at most 0.5.

Take G41C G58C: the yeast fitness was 0.762.

Consider U32C U64C, for which the yeast fitness was found to be 0.946.

Consider C29U G56A, for which the yeast fitness is 0.765.

On to C11A U16C U32G U64G, for which the yeast fitness was at most 0.5.

For the variant C11A C33A A36C, the yeast fitness was 0.506.

As for U13C G25C C60U C62U, the yeast fitness was at most 0.5.

As to C27U G50A G52A U59C C66U, the yeast fitness is 0.53.

C5U A21G A45G: the yeast fitness was determined as 0.638.

U3G C11U C22A: the yeast fitness is at most 0.5.

For G9C A20G U26C, the yeast fitness was at most 0.5.

As for C29G A43U C66U, the yeast fitness was at most 0.5.

Regarding U8C U16C C29G, the yeast fitness was at most 0.5.

As to C4U C33A, the yeast fitness amounted to 0.724.

With A43G A57U, the yeast fitness came to 0.623.

Take U3C C31U U47C: the yeast fitness is 0.864.

With G12A A69G, the yeast fitness was determined as 0.907.

In the case of A15G U32A G38A A69U, the yeast fitness was at most 0.5.

On to A21U C49A G50C A57C C66G, for which the yeast fitness was found to be 0.561.

With U3A U7C C62G G63C, the yeast fitness is 0.586.

For the variant A15U C24G C34U U53C C55G C62A, the yeast fitness was at most 0.5.

Regarding C30U C34U A37U U59C C66U, the yeast fitness is 0.565.

Consider A37G G52A, for which the yeast fitness was 0.583.

A14C U28G C55G G68C: the yeast fitness was at most 0.5.

As to A43G A45U A69U, the yeast fitness was 0.771.

Consider A21C C24U G25C U26G U59A A70C, for which the yeast fitness is at most 0.5.

Consider G23A A69C, for which the yeast fitness turned out to be 0.793.

Take A20G A37C A40G: the yeast fitness is at most 0.5.

In the case of U13A U28A C30G C46U G56C C61G, the yeast fitness was at most 0.5.

G12A C33U G41C: the yeast fitness was at most 0.5.

Take A14U C55G C61G C66U: the yeast fitness was at most 0.5.

For the variant C46U G51C C66G, the yeast fitness is at most 0.5.

Regarding U2C C27A A40G C61G, the yeast fitness is at most 0.5.

Regarding U54C U59A, the yeast fitness is 0.82.

Turning to A14U U16A U26G C29G, the yeast fitness was at most 0.5.

In the case of G18C C29G C31G A57C, the yeast fitness was found to be 0.549.

Consider C4U G9A A40U, for which the yeast fitness was found to be 1.05.

Take A15U G23C A45U G52A: the yeast fitness is at most 0.5.

Turning to G9A G58A G67A, the yeast fitness was 0.959.

As for G12A C49A G51A, the yeast fitness was at most 0.5.

Turning to C11A C46G, the yeast fitness is 0.651.

U7A A20C G67C: the yeast fitness is at most 0.5.

For A42G G52C C66U G68A, the yeast fitness was at most 0.5.

As to A21C C33A C61U, the yeast fitness is at most 0.5.

For the variant A15C C30A A42C C55U, the yeast fitness was at most 0.5.

Turning to G9A G17C G56C, the yeast fitness amounted to 0.589.

Regarding U7G C29G C30U C46U, the yeast fitness stood at 0.534.

In the case of U32A A43G, the yeast fitness was found to be 0.666.

U8C C22G C49U: the yeast fitness was found to be 0.726.

As for C11G U13G C55G C66U, the yeast fitness is at most 0.5.

As to U7C C11U A37C C60A, the yeast fitness was at most 0.5.

Turning to C66A A69U, the yeast fitness was determined as 0.693.

For G9C U28C G44C G51A, the yeast fitness was at most 0.5.

For the variant C27G C66U, the yeast fitness was determined as 0.621.

With A36G G41C C60G, the yeast fitness turned out to be 0.682.

Take C5U U7C G10A C34A G63A: the yeast fitness is at most 0.5.

In the case of C11U C22G C62U A70C, the yeast fitness was at most 0.5.

With U35A G63C, the yeast fitness worked out at 0.56.

Consider C4U C29U G39C, for which the yeast fitness came out at 0.536.

For the variant G10C A14G A36U, the yeast fitness is at most 0.5.

For U3C U13C C24U G52A, the yeast fitness amounted to 0.576.

For the variant U3G G50A, the yeast fitness turned out to be 0.817.

Take U2G A37C C49G C62A: the yeast fitness was at most 0.5.

Consider C5U C34G A65C, for which the yeast fitness stood at 0.525.
